{"source": "ChEMBL document CHEMBL3124926", "about": "“Identification of highly efficacious glucocorticoid receptor agonists with a potential for reduced clinical bone side effects” (J Med Chem, 2014)", "key": {"[1]": {"experiment": "Volume of distribution at steady state in rat at 2 mg/kg, iv and 30 mg/kg, po", "type": "ADME, organism-based", "conditions": "in vivo, read-out: Vdss", "in_short": "(§1)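 Rat PK: 2 mg/kg iv in 80/20 PEG/water and 30 mg/kg po in 80/18/2 PEG/water/Tween.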"}, "Mus musculus [2]": {"test_system": "Mus musculus", "experiment": "Toxicity in collagen-induced B10.RIII mouse arthritis model assessed as change in insulin level at 100 mg/kg, po qd for 35 days relative to 30% cremophor-treated control", "type": "organism-based", "design": "dose 100 mg/kg, route oral", "conditions": "in vivo, 840 h", "in_short": "(§2)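 Female B10.RIII mice were immunized with porcine type II collagen in complete Freund's adjuvant, enrolled at arthritis onset (10/group), and dosed orally once daily for five weeks in 30% cremophor vehicle. Four paws were scored 1–4 (max 16), as AUC. Serum biomarkers were taken at day 35. Femur cortical thickness was measured by microCT in non-immunized, age-matched mice dosed identically.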"}, "Mus musculus [3]": {"test_system": "Mus musculus", "experiment": "Toxicity in collagen-induced B10.RIII mouse arthritis model assessed as change in AUC at 100 mg/kg, po qd for 35 days relative to 30% cremophor-treated control", "type": "organism-based", "design": "dose 100 mg/kg, route oral", "conditions": "in vivo, 840 h", "in_short": "as §2"}, "[4]": {"experiment": "Cmax in B10.RIII mouse at 100 mg/kg, po", "type": "ADME, organism-based", "design": "dose 100 mg/kg, route oral", "conditions": "in vivo", "in_short": "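Plasma levels measured in satellite B10.RIII mice (n = 3) after a single 100 mg/kg oral dose.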"}, "Mus musculus [5]": {"test_system": "Mus musculus", "experiment": "Antiinflammatory activity in po dosed Balb/c mouse assessed as inhibition of LPS-induced TNFalpha production administered 60 mins prior to LPS challenge measured after 1 hr by […]", "type": "functional"}, "[6]": {"experiment": "Oral bioavailability in rat at 30 mg/kg", "type": "ADME, organism-based", "conditions": "in vivo"}, "Mus musculus [7]": {"test_system": "Mus musculus", "experiment": "Toxicity in collagen-induced B10.RIII mouse arthritis model assessed as change in free fatty acid level at 100 mg/kg, po qd for 35 days relative to 30% cremophor-treated control", "type": "organism-based", "design": "dose 100 mg/kg, route oral", "conditions": "in vivo, 840 h", "in_short": "as §2"}, "Progesterone receptor": {"molecular_target": "T1, Progesterone receptor (Homo sapiens, UniProt P06401)", "T1 sequence (P06401 whole entry)": "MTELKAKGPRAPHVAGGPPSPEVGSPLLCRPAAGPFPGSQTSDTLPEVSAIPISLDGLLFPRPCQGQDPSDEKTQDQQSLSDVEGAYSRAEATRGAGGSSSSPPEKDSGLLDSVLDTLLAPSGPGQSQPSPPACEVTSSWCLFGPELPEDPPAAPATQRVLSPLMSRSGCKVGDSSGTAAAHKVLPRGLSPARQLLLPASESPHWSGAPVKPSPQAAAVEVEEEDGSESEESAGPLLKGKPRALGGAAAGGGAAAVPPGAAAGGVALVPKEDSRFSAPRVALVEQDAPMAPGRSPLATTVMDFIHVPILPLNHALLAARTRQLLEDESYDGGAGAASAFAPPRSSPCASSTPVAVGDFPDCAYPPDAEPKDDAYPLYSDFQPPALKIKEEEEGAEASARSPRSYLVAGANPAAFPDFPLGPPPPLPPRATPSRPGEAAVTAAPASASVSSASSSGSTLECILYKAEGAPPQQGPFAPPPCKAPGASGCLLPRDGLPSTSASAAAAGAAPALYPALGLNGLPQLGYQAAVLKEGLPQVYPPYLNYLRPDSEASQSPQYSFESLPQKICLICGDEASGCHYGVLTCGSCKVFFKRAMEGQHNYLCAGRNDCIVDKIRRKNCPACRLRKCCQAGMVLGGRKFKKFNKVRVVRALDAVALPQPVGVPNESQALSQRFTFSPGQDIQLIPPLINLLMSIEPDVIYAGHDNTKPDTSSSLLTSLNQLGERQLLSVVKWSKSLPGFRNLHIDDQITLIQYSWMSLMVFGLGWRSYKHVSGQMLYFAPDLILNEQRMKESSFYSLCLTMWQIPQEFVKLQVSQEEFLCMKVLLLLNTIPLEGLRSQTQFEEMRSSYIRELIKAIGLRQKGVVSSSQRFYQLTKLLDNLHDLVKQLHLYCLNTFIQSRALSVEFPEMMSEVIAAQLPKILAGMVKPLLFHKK", "experiment": "Competitive binding affinity to progesterone receptor (unknown origin) expressed in baculovirus-infected cell system after 1 hr by fluorescence polarization assay in presence of tetramethylrhodamine-labeled RU-486", "in_short": "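PR from lysate of insect cells infected with receptor baculovirus alone, diluted 13-fold. Probe 5 nM tetramethylrhodamine-labeled RU-486 in pH 7.4 TES/KCl/molybdate buffer with 1% DMSO. 1 h at room temperature in the dark, then fluorescence polarization (ex 550/em 580 nm). Background set with 2 μM RU-486. IC50 from duplicate 11-point curves, four-parameter logistic fit, mean of at least two determinations.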"}, "Mus musculus [8]": {"test_system": "Mus musculus", "experiment": "Toxicity in collagen-induced B10.RIII mouse arthritis model assessed as change in body fat at 100 mg/kg, po qd for 35 days relative to 30% cremophor-treated control", "type": "organism-based", "design": "dose 100 mg/kg, route oral", "conditions": "in vivo, 840 h", "in_short": "as §2"}, "Mus musculus [9]": {"test_system": "Mus musculus", "experiment": "Toxicity in collagen-induced B10.RIII mouse arthritis model assessed as change in femur cortical thickness at 100 mg/kg, po qd for 35 days relative to 30% cremophor-treated control", "type": "organism-based", "design": "dose 100 mg/kg, route oral", "conditions": "in vivo, 840 h", "in_short": "as §2"}, "Rattus norvegicus [10]": {"test_system": "Rattus norvegicus", "experiment": "Clearance in rat at 2 mg/kg, iv and 30 mg/kg, po", "type": "ADME, organism-based", "conditions": "in vivo", "in_short": "as §1"}, "Mus musculus [11]": {"test_system": "Mus musculus", "experiment": "Toxicity in collagen-induced B10.RIII mouse arthritis model assessed as change in body fat at 100 mg/kg, po qd for 35 days relative to 1% methylcellulose-treated control", "type": "organism-based", "design": "dose 100 mg/kg, route oral", "conditions": "in vivo, 840 h", "in_short": "(§3)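 Female B10.RIII mice were immunized at 12–15 weeks with porcine type II collagen emulsified in complete Freund's adjuvant (100 μg intradermal, tail base). Animals were enrolled at first arthritis signs, 10 per group, and dosed orally once daily for five weeks in 1% methylcellulose. Paws were scored 1–4 each (max 16), with AUC taken. Serum was collected at day 35. Femur cortical thickness was measured by microCT in non-immunized, age-matched mice given the same dosing.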"}, "[12]": {"experiment": "Volume of distribution at steady state in rat at 5 mg/kg, iv and 30 mg/kg, po", "type": "ADME, organism-based", "conditions": "in vivo, read-out: Vdss", "in_short": "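Rat pharmacokinetics: single intravenous dose of 5 mg/kg in 80/20 PEG/water, plus a separate oral dose of 30 mg/kg in 80/18/2 PEG/water/Tween. Steady-state volume of distribution is from the iv arm; clearance, half-life and oral bioavailability come from the same study.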"}, "[13]": {"experiment": "Half life in rat at 5 mg/kg, iv and 30 mg/kg, po", "type": "ADME, organism-based", "conditions": "in vivo", "in_short": "(§4)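 Rat PK: 5 mg/kg iv in 80/20 PEG/water and 30 mg/kg po in 80/18/2 PEG/water/Tween.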"}, "Mus musculus [14]": {"test_system": "Mus musculus", "experiment": "Toxicity in collagen-induced B10.RIII mouse arthritis model assessed as change in insulin level at 100 mg/kg, po qd for 35 days relative to 1% methylcellulose-treated control", "type": "organism-based", "design": "dose 100 mg/kg, route oral", "conditions": "in vivo, 840 h", "in_short": "as §3"}, "Mus musculus [15]": {"test_system": "Mus musculus", "experiment": "Toxicity in collagen-induced B10.RIII mouse arthritis model assessed as change in free fatty acid level at 100 mg/kg, po qd for 35 days relative to 1% methylcellulose-treated control", "type": "organism-based", "design": "dose 100 mg/kg, route oral", "conditions": "in vivo, 840 h", "in_short": "as §3"}, "Mus musculus [16]": {"test_system": "Mus musculus", "experiment": "Toxicity in collagen-induced B10.RIII mouse arthritis model assessed as change in AUC at 100 mg/kg, po qd for 35 days relative to 1% methylcellulose-treated control", "type": "organism-based", "design": "dose 100 mg/kg, route oral", "conditions": "in vivo, 840 h", "in_short": "as §3"}, "Rattus norvegicus [17]": {"test_system": "Rattus norvegicus", "experiment": "Clearance in rat at 5 mg/kg, iv and 30 mg/kg, po", "type": "ADME, organism-based", "conditions": "in vivo", "in_short": "as §4"}, "[18]": {"experiment": "Permeability across human Caco2 cells", "type": "ADME, cell-based", "conditions": "Caco-2, read-out: permeability"}, "[19]": {"experiment": "Aqueous solubility of the compound in buffer at pH 7", "type": "physicochemical"}}, "note": "pIC50: −log10 of the molar value."}
{"smiles": "Cc1ccc(F)cc1C(C)(C)C[C@@](O)(Cc1cc2nnccc2[nH]1)C(F)(F)F", "values": [{"measurement": "Vd", "setting": "[1]", "value": 3.7, "unit": "L/kg"}, {"measurement": "Activity", "setting": "Mus musculus [2]", "value": -36, "unit": "%"}, {"measurement": "Activity", "setting": "Mus musculus [3]", "value": -53, "unit": "%"}, {"measurement": "Cmax", "setting": "[4]", "value": 38.9, "unit": "µM"}, {"measurement": "ED50", "setting": "Mus musculus [5]", "value": 3, "unit": "mg/kg"}, {"measurement": "bioavailability", "setting": "[6]", "value": 9, "unit": "%"}, {"measurement": "Activity", "setting": "Mus musculus [7]", "value": -2, "unit": "%"}, {"measurement": "pIC50", "setting": "Progesterone receptor", "value": "< 5.70"}, {"measurement": "Activity", "setting": "Mus musculus [8]", "value": 8, "unit": "%"}, {"measurement": "Activity", "setting": "Mus musculus [9]", "value": -8, "unit": "%"}, {"measurement": "CL", "setting": "Rattus norvegicus [10]", "value": "> 100", "unit": "%"}]}
{"smiles": "Cc1ccc(F)cc1C(C)(C)C[C@@](O)(Cc1cc2ncncc2[nH]1)C(F)(F)F", "values": [{"measurement": "Activity", "setting": "Mus musculus [11]", "value": 32, "unit": "%"}, {"measurement": "Vd", "setting": "[12]", "value": 2.1, "unit": "L/kg"}, {"measurement": "half-life", "setting": "[13]", "value": 36, "unit": "min"}, {"measurement": "Activity", "setting": "Mus musculus [14]", "value": 17, "unit": "%"}, {"measurement": "Activity", "setting": "Mus musculus [15]", "value": 14, "unit": "%"}, {"measurement": "Activity", "setting": "Mus musculus [16]", "value": -57, "unit": "%"}, {"measurement": "Cmax", "setting": "[4]", "value": 4.32, "unit": "µM"}, {"measurement": "ED50", "setting": "Mus musculus [5]", "value": 1, "unit": "mg/kg"}, {"measurement": "bioavailability", "setting": "[6]", "value": 13, "unit": "%"}, {"measurement": "pIC50", "setting": "Progesterone receptor", "value": "< 5.70"}, {"measurement": "CL", "setting": "Rattus norvegicus [17]", "value": 61, "unit": "%"}]}
{"smiles": "Cc1ccc(F)cc1C(C)(C)CC(O)(Cc1cc2nc(-c3ccccc3)ncc2[nH]1)C(F)(F)F", "note": "(racemic)", "values": [{"measurement": "pIC50", "setting": "Progesterone receptor", "value": "< 5.70"}]}
{"smiles": "Cc1ccc(F)cc1C(C)(C)CC(O)(Cc1cc2nc(-c3cccnc3)ncc2[nH]1)C(F)(F)F", "note": "(racemic)", "values": [{"measurement": "pIC50", "setting": "Progesterone receptor", "value": "< 5.70"}]}
{"smiles": "Cc1ccc(F)cc1C(C)(C)CC(O)(Cc1cc2nc(N3CCS(=O)(=O)CC3)ncc2[nH]1)C(F)(F)F", "note": "(racemic)", "values": [{"measurement": "pIC50", "setting": "Progesterone receptor", "value": "< 5.70"}]}
{"smiles": "CC(C)(CC(O)(Cc1cc2ncncc2[nH]1)C(F)(F)F)c1ccc(F)cc1O", "note": "(racemic)", "values": [{"measurement": "pIC50", "setting": "Progesterone receptor", "value": 6.06}]}
{"smiles": "CC(C)(CC(O)(Cc1cc2ncncc2[nH]1)C(F)(F)F)c1cc(Cl)cc2c1OCC2", "note": "(racemic)", "values": [{"measurement": "pIC50", "setting": "Progesterone receptor", "value": 5.77}]}
{"smiles": "Cc1ccc(F)cc1C(C)(C)CC(O)(Cc1cc2nnccc2[nH]1)C(F)(F)F", "note": "(racemic)", "values": [{"measurement": "Papp", "setting": "[18]", "value": 13, "unit": "×10⁻⁶ cm/s"}, {"measurement": "pIC50", "setting": "Progesterone receptor", "value": "< 5.70"}, {"measurement": "solubility", "setting": "[19]", "value": 2, "unit": "µg/mL"}]}
{"smiles": "Cc1ccc(F)cc1C(C)(C)CC(O)(Cc1cc2cc(-c3ccccc3)nnc2[nH]1)C(F)(F)F", "note": "(racemic)", "values": [{"measurement": "pIC50", "setting": "Progesterone receptor", "value": "< 5.70"}]}
{"smiles": "Cc1ccc(F)cc1C(C)(C)CC(O)(Cc1cc2ncncc2[nH]1)C(F)(F)F", "note": "(racemic)", "values": [{"measurement": "Papp", "setting": "[18]", "value": 11, "unit": "×10⁻⁶ cm/s"}, {"measurement": "pIC50", "setting": "Progesterone receptor", "value": "< 5.70"}, {"measurement": "solubility", "setting": "[19]", "value": 11, "unit": "µg/mL"}]}
